Data: ChEMBL document CHEMBL1212819, “Heteroadamantyl cannabinoids” (J Med Chem, 2010)

Columns and labels:
[1] = target: Cannabinoid receptor 1 (Rattus norvegicus, UniProt P20272); assay: Displacement of [3H]CP-55940 from CB1 receptor in rat brain; type: tissue-based
Outline: (§1)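 Competition binding against [3H]CP-55,940. CB1 came from rat brain membranes, and CB2 from membranes of HEK293 cells expressing mouse or human CB2. Curves were fitted by nonlinear regression to give IC50, and Ki was calculated from IC50. Each experiment was run in triplicate, and Ki values come from a single experiment.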

[2] = target: Cannabinoid receptor 2 (Mus musculus, UniProt P47936); assay: Displacement of [3H]CP-55940 from mouse CB2 receptor expressed in HEK293 cell membranes; outline: as §1
Cannabinoid receptor 2 (Mus musculus, UniProt P47936), sequence (P47936 whole entry): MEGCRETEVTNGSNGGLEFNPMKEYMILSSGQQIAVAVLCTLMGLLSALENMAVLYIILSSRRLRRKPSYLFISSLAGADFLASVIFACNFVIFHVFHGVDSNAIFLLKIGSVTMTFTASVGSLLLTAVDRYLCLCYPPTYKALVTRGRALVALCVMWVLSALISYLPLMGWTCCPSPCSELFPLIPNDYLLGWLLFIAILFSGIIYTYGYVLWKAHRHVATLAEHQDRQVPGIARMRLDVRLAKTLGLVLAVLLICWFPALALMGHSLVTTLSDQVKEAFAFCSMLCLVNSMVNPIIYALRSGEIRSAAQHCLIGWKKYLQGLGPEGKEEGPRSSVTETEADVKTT

[3] = target: Cannabinoid receptor 2 (Homo sapiens, UniProt P34972); assay: Displacement of [3H]CP-55940 from human CB2 receptor expressed in HEK293 cell membranes; outline: as §1
Cannabinoid receptor 2 (Homo sapiens, UniProt P34972), sequence (P34972 whole entry): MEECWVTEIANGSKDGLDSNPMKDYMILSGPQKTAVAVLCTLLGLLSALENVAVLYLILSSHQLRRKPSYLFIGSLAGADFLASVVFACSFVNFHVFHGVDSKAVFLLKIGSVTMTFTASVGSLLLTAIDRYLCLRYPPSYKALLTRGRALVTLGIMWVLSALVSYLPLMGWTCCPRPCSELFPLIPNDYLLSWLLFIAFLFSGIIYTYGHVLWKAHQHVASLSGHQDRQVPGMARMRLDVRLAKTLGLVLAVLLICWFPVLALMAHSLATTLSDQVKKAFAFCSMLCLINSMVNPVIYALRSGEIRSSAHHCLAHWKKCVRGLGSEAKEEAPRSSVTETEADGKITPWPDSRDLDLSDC

Cannabinoid receptor 1, sequence (P20272 whole entry): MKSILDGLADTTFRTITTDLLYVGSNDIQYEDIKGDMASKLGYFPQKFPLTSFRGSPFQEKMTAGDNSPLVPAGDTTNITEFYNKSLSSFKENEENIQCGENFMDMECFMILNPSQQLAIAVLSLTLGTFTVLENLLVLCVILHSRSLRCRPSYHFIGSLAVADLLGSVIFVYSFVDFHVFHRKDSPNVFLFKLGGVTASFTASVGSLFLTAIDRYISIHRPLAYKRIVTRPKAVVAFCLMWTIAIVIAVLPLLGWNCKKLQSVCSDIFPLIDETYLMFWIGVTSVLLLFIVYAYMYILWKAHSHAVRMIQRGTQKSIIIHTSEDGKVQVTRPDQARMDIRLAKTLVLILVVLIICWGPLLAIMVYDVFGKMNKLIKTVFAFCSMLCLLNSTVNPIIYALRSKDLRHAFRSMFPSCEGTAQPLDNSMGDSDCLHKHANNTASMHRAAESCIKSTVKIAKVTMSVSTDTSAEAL

CC1(C)Oc2cc(N3C4CC5CC3CC(C4)O5)cc(O)c2[C@@H]2C[C@H](O)CC[C@H]21
Ki ([1]; read-out: Ki): 1.8 µM
Ki [2]: 1.2 µM
Ki ([3]; read-out: Ki): 1.8 µM

CC1(C)Oc2cc(N3C4CC5CC3CC(C4)O5)cc(O)c2[C@@H]2C[C@@H](O)CC[C@H]21
Ki ([1]; read-out: Ki): 22.4 µM
Ki [2]: 17 µM
Ki ([3]; read-out: Ki): 14.9 µM

CC1(C)Oc2cc(C(=O)N3C4CC5CC3CC(C4)O5)cc(O)c2[C@@H]2C[C@H](O)CC[C@H]21
Ki [1]: Not Active
Ki [2]: 2.5 µM
Ki ([3]; read-out: Ki): 20 µM

CC1(C)Oc2cc(C(=O)N3C4CC5CC3CC(C4)O5)cc(O)c2[C@@H]2C[C@@H](O)CC[C@H]21
Ki [1]: Not Active
Ki [2]: 8.6 µM
Ki ([3]; read-out: Ki): 25 µM

CC1(C)Oc2cc(CN3C4CC5CC3CC(C4)O5)cc(O)c2[C@@H]2C[C@H](O)CC[C@H]21
Ki ([1]; read-out: Ki): 10 µM
Ki [2]: 8.7 µM
Ki ([3]; read-out: Ki): 15 µM

CC1(C)Oc2cc(CN3C4CC5CC3CC(C4)O5)cc(O)c2[C@@H]2C[C@@H](O)CC[C@H]21
Ki ([1]; read-out: Ki): 125 µM
Ki [2]: 7.5 µM
Ki ([3]; read-out: Ki): 5 µM

CC1(C)Oc2cc(C(=O)NC34CC5CC(CC(C5)C3)C4)cc(O)c2[C@@H]2C[C@H](O)CC[C@H]21
Ki ([1]; read-out: Ki): 80 µM
Ki [2]: 0.5 µM
Ki ([3]; read-out: Ki): 8.7 µM

CC1(C)Oc2cc(C(=O)NC34CC5CC(CC(C5)C3)C4)cc(O)c2[C@@H]2C[C@@H](O)CC[C@H]21
Ki ([1]; read-out: Ki): 375 µM
Ki [2]: 7.5 µM
Ki ([3]; read-out: Ki): 35 µM

CC1(C)Oc2cc(C(=O)NC3C4CC5CC(C4)CC3C5)cc(O)c2[C@@H]2C[C@H](O)CC[C@H]21 (some centres undefined)
Ki ([1]; read-out: Ki): 15 µM
Ki [2]: 1.2 µM
Ki ([3]; read-out: Ki): 2.7 µM

CC1(C)Oc2cc(C(=O)NC3C4CC5CC(C4)CC3C5)cc(O)c2[C@@H]2C[C@@H](O)CC[C@H]21 (some centres undefined)
Ki ([1]; read-out: Ki): 100 µM
Ki [2]: 3.7 µM
Ki ([3]; read-out: Ki): 15 µM

CC1(C)Oc2cc(CNC34CC5CC(CC(C5)C3)C4)cc(O)c2[C@@H]2C[C@H](O)CC[C@H]21
Ki ([1]; read-out: Ki): 150 µM
Ki [2]: 0.5 µM
Ki ([3]; read-out: Ki): 10 µM

CC1(C)Oc2cc(CNC34CC5CC(CC(C5)C3)C4)cc(O)c2[C@@H]2C[C@@H](O)CC[C@H]21
Ki ([1]; read-out: Ki): 100 µM
Ki [2]: 5 µM
Ki ([3]; read-out: Ki): 25 µM

CC1(C)Oc2cc(CNC3C4CC5CC(C4)CC3C5)cc(O)c2[C@@H]2C[C@H](O)CC[C@H]21 (some centres undefined)
Ki ([1]; read-out: Ki): 150 µM
Ki [2]: 6.2 µM
Ki ([3]; read-out: Ki): 20 µM

CC1(C)Oc2cc(CNC3C4CC5CC(C4)CC3C5)cc(O)c2[C@@H]2C[C@@H](O)CC[C@H]21 (some centres undefined)
Ki [1]: Not Active
Ki [2]: 7.5 µM
Ki ([3]; read-out: Ki): 25 µM

CC1(C)Oc2cc(C34CC5CC(CC(C5)O3)C4)cc(O)c2[C@@H]2C[C@H](O)CC[C@H]21
Ki ([1]; read-out: Ki): 0.023 µM
Ki [2]: 0.018 µM
Ki ([3]; read-out: Ki): 0.019 µM

CC1(C)Oc2cc(C34CC5CC(CC(C5)O3)C4)cc(O)c2[C@@H]2C[C@@H](O)CC[C@H]21
Ki ([1]; read-out: Ki): 0.55 µM
Ki [2]: 0.54 µM
Ki ([3]; read-out: Ki): 1.3 µM

CC1=CC[C@@H]2[C@@H](C1)c1c(O)cc(C34CC5CC(CC(C5)C3)C4)cc1OC2(C)C
Ki ([3]; hek293): Not Active
